Assay results gathered from unrelated publications.
Lines come from different studies, so protocols differ.
PRKD3: Serine/threonine-protein kinase D3 (PRKD3, Homo sapiens, UniProt O94806)
CDK2: Cyclin-dependent kinase 2 (CDK2, Homo sapiens, UniProt P24941)

Compound | target | test | test system | conditions | quantity | value
NC/C(=C\F)COc1cccc(Cn2c(=S)[nH]c(=O)c3[nH]cnc32)c1 | Alpha-1A adrenergic receptor (Adra1a, Rattus norvegicus, UniProt P43140) | ligand displacement, radioligand |  | 10 µM | inhibition | < 50%
C1=C/COCc2cc(ccc2OCCN2CCCC2)Nc2nccc(n2)-c2cccc(c2)COC/1 | PRKD3 | binding |  | 0.1 µM | remaining binding | 89%
Cc1cc(=O)oc2cc(NC(=O)[C@H](CCCN=C(N)N)NC(=O)[C@H](CCCN=C(N)N)NC(=O)OCc3ccccc3)ccc12 | Cathepsin B (CTSB, Homo sapiens, UniProt P07858) | enzyme activity, substrate, fluorescence |  | pH 7.5 | Km | 468 µM
Cc1cc(S(=O)(=O)NC2CC(N3CCN(CC4CCN(c5cccc6c5n(C)c(=O)n6C5CCC(=O)NC5=O)CC4)C4(CC4)C3)C2)ccc1Nc1ncc(C(F)(F)F)c(N2CCC[C@](C)(O)C2)n1 (some centres unmarked) | CDK2 | protein level, degrader, western blot | MKN-1 |  | Dmax | 92%
CCCCC(=O)Nc1ccc(-c2ccc3ncn(CCC)c(=O)c3c2)cn1 | Serine/threonine-protein kinase TNNI3K (TNNI3K, Homo sapiens, UniProt Q59H18) | binding, competition with immobilised ligand |  | 0.5 µM | remaining binding | 91%
C[C@]1(O)CCCN(c2nc(Nc3ccc(S(=O)(=O)N[C@H]4CC[C@H](CN5CCN(c6ccc(C7CCC(=O)NC7=O)cc6F)CC5)CC4)cc3F)ncc2C(F)(F)F)C1 (some centres unmarked) | CDK2 | protein level, degrader, western blot | TOV21G |  | Dmax | 95%
C#Cc1cc(-c2cc(Nc3nc(N[C@@H](C)c4ccc(F)cn4)ncc3Cl)n[nH]2)ccc1C=O | PRKD3 | enzyme activity, inhibitor |  | 0.2 µM | inhibition | 4.02%
Cc1cc(O)c(-c2ccc([C@@H](C)CN(C)C)cc2)c2c1[nH]c(=O)c1sccc12 | Mitogen-activated protein kinase 6 (MAPK6, Homo sapiens, UniProt Q16659) | enzyme activity, inhibitor |  | 0.1 µM | inhibition | 2.75%
